Measured values taken from ChEMBL document CHEMBL1132458, “Potent and selective inhibition of varicella-zoster virus (VZV) by nucleoside analogues with an unusual bicyclic base” (J Med Chem, 1999).

Columns and labels:
[1] = test system: HEL; assay: Compound was evaluated for the cytotoxicity against HEL cells; assay type: functional; settings: Homo sapiens
[2] = test system: Human alphaherpesvirus 3; assay: Compound was evaluated for the inhibition of VZV (TK-) thymidine kinases Strain YS-R; assay type: functional, organism-based
[3] = test system: Human alphaherpesvirus 3; assay: Compound was evaluated for the inhibition of VZV strains of OKA; assay type: functional, organism-based
[4] = test system: Human alphaherpesvirus 3; assay: Compound was evaluated for the inhibition of VZV strains of YS; assay type: functional, organism-based
[5] = test system: Human alphaherpesvirus 3; assay: Compound was evaluated for the inhibition of VZV (TK-) thymidine kinases Strain 07; assay type: functional, organism-based
[6] = test system: HEL; assay: Compound was evaluated for the cytotoxicity against HEL cells; settings: Homo sapiens
[7] = test system: Human alphaherpesvirus 3; assay: Compound was evaluated for the inhibition of VZV (TK-) thymidine kinase-deficient strain 07; assay type: functional, organism-based
In short: (§1)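 Confluent human embryonic lung (HEL) fibroblasts were infected with 20 PFU per well of virus for 1–2 h, and then residual virus was removed. Cells were then kept in MEM with 2% inactivated FCS, 1% L-glutamine and 0.3% sodium bicarbonate, plus serial compound concentrations. Plaques were scored after 5 days. EC50 is the concentration cutting plaque formation by 50% versus untreated control.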

[8] = test system: Human alphaherpesvirus 3; assay: Compound was evaluated for the inhibition of VZV (TK-) thymidine kinase-deficient strain YS-R; assay type: functional, organism-based; in short: as §1

EC50 [2]	EC50 [3]	EC50 [4]	EC50 [5]	EC50 [7]	EC50 [8]	SMILES	MCC [1]	IC50 [6]
> 50000 nM	15 nM	8 nM	> 50000 nM			CCCCCCCCCCc1cc2cn([C@H]3C[C@H](O)[C@@H](CO)O3)c(=O)nc2o1	> 50 µM	> 50000 nM
	1300 nM	2800 nM		> 50000 nM	> 50000 nM	CCCCCCc1cc2cn([C@H]3C[C@H](O)[C@@H](CO)O3)c(=O)nc2o1	200 µM	> 200000 nM
	3000 nM	4600 nM		> 50000 nM	> 50000 nM	CCCCCc1cc2cn([C@H]3C[C@H](O)[C@@H](CO)O3)c(=O)nc2o1	> 50 µM	> 50000 nM
> 20000 nM	1300 nM	1100 nM	> 50000 nM			CCCCCCCCCCCCc1cc2cn([C@H]3C[C@H](O)[C@@H](CO)O3)c(=O)nc2o1	50 µM	> 200000 nM

More lines, now with the values behind:

SMILES	EC50 [2]	EC50 [3]	EC50 [4]	EC50 [5]	EC50 [7]	EC50 [8]	MCC [1]	IC50 [6]
CCCCCCCCCc1cc2cn([C@H]3C[C@H](O)[C@@H](CO)O3)c(=O)nc2o1	> 200000 nM	20 nM	20 nM	> 200000 nM			> 200 µM	> 200000 nM
CCCCCCCCc1cc2cn([C@H]3C[C@H](O)[C@@H](CO)O3)c(=O)nc2o1	> 50000 nM	8 nM	24 nM	> 50000 nM			> 50 µM	> 50000 nM
CCCCCCCc1cc2cn([C@H]3C[C@H](O)[C@@H](CO)O3)c(=O)nc2o1	> 50000 nM	170 nM	390 nM	> 50000 nM			> 50 µM	> 50000 nM
CCCCCCCCCCCc1cc2cn([C@H]3C[C@H](O)[C@@H](CO)O3)c(=O)nc2o1	> 50000 nM	500 nM	500 nM	> 50000 nM			200 µM	> 200000 nM
Nc1nc2c(ncn2COCCO)c(=O)[nH]1 [ACYCLOVIR]							> 200 µM	> 200000 nM
O=c1[nH]c(=O)n([C@H]2C[C@H](O)[C@@H](CO)O2)cc1/C=C/Br [BRIVUDINE]	> 300000 nM	3 nM	6 nM	144000 nM			> 150 µM	> 400000 nM
